From ChEMBL document CHEMBL5523690, “Synergistic effect of tryptamine-urea derivatives to overcome the chromosomally-mediated colistin resistance in Klebsiella pneumoniae” (Bioorg Med Chem, 2024)

What was measured:
Type in all cases: functional
Pseudomonas aeruginosa [1] = assay: Antibacterial activity against chromosomally-mediated colistin resistant Pseudomonas aeruginosa 1002 assessed as inhibition of visible bacterial growth measured after 20 hrs under aerobic condition by two fold serial dilution assay
Escherichia coli [2] = assay: Antibacterial activity against Escherichia coli ATCC25922 assessed as inhibition of visible bacterial growth measured after 20 hrs under aerobic condition by two fold serial dilution assay
How it was run: (§1)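 Broth microdilution following EUCAST. Compound was tested at final well concentrations of 0.25–128 µg/mL against 5.10^5 CFU/mL inoculum, incubated 20 h at 37 °C aerobically. MIC was taken as the lowest concentration with no visible growth. There were three independent experiments per strain.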

Klebsiella pneumoniae [3] = assay: Colistin adjuvant activity against colistin-resistant Klebsiella pneumoniae BA03057 assessed as colistin MIC by measuring potentiation fold incubated for 24 hrs under aerobic condition by two fold serial dilution method relative to colistin alone
Escherichia coli [4] = assay: Antibacterial activity against colistin resistant Escherichia coli A50 harboring mcr-1 gene assessed as inhibition of visible bacterial growth measured after 20 hrs under aerobic condition by two fold serial dilution assay
Klebsiella pneumoniae [5] = assay: Antibacterial activity against Klebsiella pneumoniae ATCC700603 assessed as inhibition of visible bacterial growth measured after 20 hrs under aerobic condition by two fold serial dilution assay; how it was run: as §1
Klebsiella pneumoniae [6] = assay: Antibacterial activity against chromosomally-mediated resistant Klebsiella pneumoniae BA03057 assessed as inhibition of visible bacterial growth measured after 20 hrs under aerobic condition by two fold serial dilution assay
Pseudomonas aeruginosa [7] = assay: Antibacterial activity against Pseudomonas aeruginosa ATCC27853 assessed as inhibition of visible bacterial growth measured after 20 hrs under aerobic condition by two fold serial dilution assay; how it was run: as §1
Pseudomonas aeruginosa [8] = assay: Antibacterial activity against chromosomally-mediated colistin resistant Pseudomonas aeruginosa 15080 assessed as inhibition of visible bacterial growth measured after 20 hrs under aerobic condition by two fold serial dilution assay
Pseudomonas aeruginosa [9] = assay: Antibacterial activity against chromosomally-mediated colistin resistant Pseudomonas aeruginosa 10039 assessed as inhibition of visible bacterial growth measured after 20 hrs under aerobic condition by two fold serial dilution assay
Escherichia coli [10] = assay: Antibacterial activity against colistin resistant Escherichia coli NTCC 13846 harboring mcr-1 gene assessed as inhibition of visible bacterial growth measured after 20 hrs under aerobic condition by two fold serial dilution assay
Escherichia coli [11] = assay: Colistin adjuvant activity against colistin-resistant Escherichia coli A50 assessed as antibacterial effect by measuring colistin MIC incubated for 24 hrs under aerobic condition by two fold serial dilution method
Klebsiella pneumoniae [12] = assay: Colistin adjuvant activity against colistin-resistant Klebsiella pneumoniae BA03057 assessed as antibacterial effect by measuring colistin MIC incubated for 24 hrs under aerobic condition by two fold serial dilution method
Escherichia coli [13] = assay: Colistin adjuvant activity against colistin-resistant Escherichia coli A50 assessed as colistin MIC by measuring potentiation fold incubated for 24 hrs under aerobic condition by two fold serial dilution method relative to colistin alone
Klebsiella pneumoniae [14] = assay: Synergistic antibacterial activity against Klebsiella pneumoniae BA03057 assessed as fractional inhibitory concentration index incubated for 24 hrs under aerobic condition in presence of colistin by checkerboard assay
How it was run: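 Checkerboard against KP BA03057 at 5.10^5 CFU/mL. Colistin was two-fold diluted 0–64 µg/mL across compound two-fold diluted 0–100 µM. Plates were incubated 24 h at 37 °C aerobically and absorbance read at 600 nm. FICI = MIC(compound, combined)/MIC(compound alone) + MIC(colistin, combined)/MIC(colistin alone), with synergy at FICI < 0.5. Plates were run in duplicate.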

Compound | MIC (Pseudomonas aeruginosa [1]) [µg/mL] | MIC (Escherichia coli [2]) [µg/mL] | fold change (FC) (Klebsiella pneumoniae [3]) | MIC (Escherichia coli [4]) [µg/mL] | MIC (Klebsiella pneumoniae [5]) [µg/mL] | MIC (Klebsiella pneumoniae [6]) [µg/mL] | MIC (Pseudomonas aeruginosa [7]) [µg/mL] | MIC (Pseudomonas aeruginosa [8]) [µg/mL] | MIC (Pseudomonas aeruginosa [9]) [µg/mL] | MIC (Escherichia coli [10]) [µg/mL] | MIC (Escherichia coli [11]) [µg/mL] | MIC (Klebsiella pneumoniae [12]) [µg/mL] | fold change (FC) (Escherichia coli [13]) | fractional inhibitory concentration index (FICI) (Klebsiella pneumoniae [14])
CCCNC(=O)NCCc1c[nH]c2ccccc12 | > 128 | > 128 | 0.125 | > 128 | > 128 | > 128 | > 128 | > 128 | > 128 | > 128 | 4 | 8 | 0.5 | –
O=C(NCCc1c[nH]c2ccccc12)Nc1ccc(Cl)cc1 | > 128 | > 128 | 0.062 | > 128 | > 128 | > 128 | > 128 | > 128 | > 128 | > 128 | 4 | 4 | 0.5 | 0.276
O=C(NCCc1c[nH]c2ccccc12)Nc1ccccc1Cl | > 128 | > 128 | 0.125 | > 128 | > 128 | > 128 | > 128 | > 128 | > 128 | > 128 | 8 | 8 | 1 | –
O=C(NCCc1c[nH]c2ccccc12)Nc1ccccc1F | > 128 | > 128 | 0.125 | > 128 | > 128 | > 128 | > 128 | > 128 | > 128 | > 128 | 8 | 8 | 1 | –
O=C(NCCc1c[nH]c2ccccc12)Nc1ccc(Br)cc1 | > 128 | > 128 | 0.125 | > 128 | > 128 | > 128 | > 128 | > 128 | > 128 | > 128 | 2 | 8 | 0.25 | –
Cc1ccc(NC(=O)NCCc2c[nH]c3ccccc23)cc1 | > 128 | > 128 | 0.125 | > 128 | > 128 | > 128 | > 128 | > 128 | > 128 | > 128 | 4 | 8 | 0.5 | –
COLISTIN | 2 | 0.25 | – | 8 | 0.5 | 64 | 2 | 2 | 4 | 2 | – | – | – | –
CC(C)(C)NC(=O)NCCc1c[nH]c2ccccc12 | > 128 | > 128 | 0.125 | > 128 | > 128 | > 128 | > 128 | > 128 | > 128 | > 128 | 8 | 8 | 1 | –
O=C(NCCc1c[nH]c2ccccc12)Nc1cccc(Br)c1 | > 128 | > 128 | 0.125 | > 128 | > 128 | > 128 | > 128 | > 128 | > 128 | > 128 | 8 | 8 | 1 | –
CC(C)c1ccc(NC(=O)NCCc2c[nH]c3ccccc23)cc1 | > 128 | > 128 | 0.25 | > 128 | > 128 | > 128 | > 128 | > 128 | > 128 | > 128 | 4 | 16 | 0.5 | –
O=C(NCCc1c[nH]c2ccccc12)NCc1ccccc1 | > 128 | > 128 | 0.125 | > 128 | > 128 | > 128 | > 128 | > 128 | > 128 | > 128 | 4 | 8 | 0.5 | –
O=C(NCCc1c[nH]c2ccccc12)Nc1ccc(F)cc1 | > 128 | > 128 | 0.125 | > 128 | > 128 | > 128 | > 128 | > 128 | > 128 | > 128 | 4 | 8 | 0.5 | –
COc1ccc(NC(=O)NCCc2c[nH]c3ccccc23)cc1 | > 128 | > 128 | 0.25 | > 128 | > 128 | > 128 | > 128 | > 128 | > 128 | > 128 | 4 | 16 | 0.5 | –
O=C(NCCc1c[nH]c2ccccc12)Nc1cc(Cl)cc(Cl)c1 | > 128 | > 128 | 0.031 | > 128 | > 128 | > 128 | > 128 | > 128 | > 128 | > 128 | 2 | 2 | 0.25 | –
O=C(NCCc1c[nH]c2ccccc12)Nc1ccccc1 | > 128 | > 128 | 0.125 | > 128 | > 128 | > 128 | > 128 | > 128 | > 128 | > 128 | 8 | 8 | 1 | –
